Laboratory results as given in publication PMC5360466 (Hepatology (Baltimore, Md.), 2017).
Entries after “also recorded” stand apart in the source; their conditions may differ.

Tests used:
Ro1845 [1] = assay: Ro1845 viral yield in mouse cholangiocytes; assay type: cell-based, rotavirus, human strain; mouse cholangiocytes; details: mouse cholangiocytes pretreated with 1 mM peptide; Fig. 2B, 3C
How it was run: (§1)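 Mouse or H69 cholangiocytes were pretreated with peptide in DMEM (1 mM, or varying concentrations) and infected at 4°C, then incubated 18 h at 37°C. Infectious yield was measured by focus forming assay: serial dilutions at 37°C for 14-16 h, acetone fixation, guinea pig anti-rotavirus IgG (1:1000), then FITC anti-guinea pig IgG (1:500), with foci counted by UV microscopy. DGEA and GHRP served as controls.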

Ro1845 [2] = assay: Ro1845 binding assay in mouse cholangiocytes; assay type: cell-based, rotavirus, human strain; mouse cholangiocytes; details: mouse cholangiocytes pretreated with 1 mM peptide; Fig. 2A, 3B
How it was run: (§2)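 Confluent mouse or H69 cholangiocytes were pretreated with peptide (1 mM, or varying concentrations). Cells, medium and virus were chilled to 4°C, then inoculated and held 1 h at 4°C. Cells were washed twice and freeze/thawed twice. Bound virus (cell fraction) and unbound virus (washes plus inoculum) were titred by focus forming assay, and attached virus was expressed as % of inoculum. DGEA and GHRP peptides served as controls. Data are mean ± standard error, ANOVA.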

RRV [3] = assay: RRV binding in siRNA-transfected mouse cholangiocytes; assay type: cell-based, rhesus rotavirus; mouse cholangiocytes; details: 1 mM peptide, Fig. 8A
RRV [4] = assay: RRV binding; assay type: cell-based; details: for effect on RRV-cholangiocyte binding: peptides at varying concentrations, 4°C
How it was run: as §2

TUCH [5] = assay: TUCH viral yield in mouse cholangiocytes; assay type: cell-based, rotavirus, simian strain; mouse cholangiocytes; details: mouse cholangiocytes pretreated with 1 mM peptide; Fig. 2B, 3C
How it was run: as §1

TUCH [6] = assay: TUCH binding assay in mouse cholangiocytes; assay type: cell-based, rotavirus, simian strain; mouse cholangiocytes; details: mouse cholangiocytes pretreated with 1 mM peptide; Fig. 2A, 3B
How it was run: as §2

rotavirus = details: due to decreased viral entry; cited from earlier work
RRV [7] = assay: RRV replication; assay type: cell-based; details: for inhibition of RRV replication: mouse cholangiocytes pretreated with 1 mM peptide, Fig. 8D; for effect on RRV replication: mouse cholangiocytes pretreated with peptide, concentration not given, Fig. 4B
How it was run: as §1

RRV [8] = details: negative control peptide; cited from earlier work
RRV [9] = assay: Murine model of biliary atresia; assay type: in vivo, BALB/c mice; details: bile ducts harvested 12 days after infection with RRV and peptide treatment; Fig. 5C
RRV [10] = assay: RRV replication in human cholangiocytes; assay type: cell-based, rhesus rotavirus; human cholangiocytes (H69)
How it was run: as §1

RRV [11] = assay: RRV binding assay in human cholangiocytes; assay type: cell-based, rhesus rotavirus; human cholangiocytes (H69)
How it was run: as §2

Ro1845 [12] = assay: Ro1845 viral yield in H69 cells; assay type: cell-based, rotavirus, human strain; human cholangiocytes (H69); details: Fig. 6D
How it was run: as §1

GRV [13] = assay: GRV viral yield in mouse cholangiocytes; assay type: cell-based, rotavirus, goat strain; mouse cholangiocytes; details: mouse cholangiocytes pretreated with 1 mM peptide; Fig. 2B
How it was run: as §1

GRV [14] = assay: GRV binding assay in mouse cholangiocytes; assay type: cell-based, rotavirus, goat strain; mouse cholangiocytes; details: mouse cholangiocytes pretreated with 1 mM peptide; Fig. 2A
How it was run: as §2

TUCH [15] = assay: TUCH viral yield in H69 cells; assay type: cell-based, rotavirus, simian strain; human cholangiocytes (H69); details: Fig. 6D
How it was run: as §1

GRV [16] = assay: GRV binding assay in H69 cells; assay type: cell-based, rotavirus, goat strain; human cholangiocytes (H69); details: Fig. 6C
How it was run: as §2

TUCH [17] = assay: TUCH binding assay in H69 cells; assay type: cell-based, rotavirus, simian strain; human cholangiocytes (H69); details: Fig. 6C
How it was run: as §2

Ro1845 [18] = assay: Ro1845 binding assay in H69 cells; assay type: cell-based, rotavirus, human strain; human cholangiocytes (H69); details: Fig. 6C
How it was run: as §2

GRV [19] = assay: GRV viral yield in H69 cells; assay type: cell-based, rotavirus, goat strain; human cholangiocytes (H69); details: Fig. 6D
How it was run: as §1

[20] = mouse cholangiocytes pretreated with 1 mM peptide, versus serum-free media, Fig. 3B, 4C, 8C
[21] = mouse cholangiocytes pretreated with peptide, concentration not given, Fig. 4A

## DGEA [reference compound]
Ro1845 [1]
  effect on Ro1845 replication / viral yield: significantly inhibited
Ro1845 [2]
  effect on Ro1845 binding: significantly inhibited
RRV [3]
  peptide blocking of RRV binding in negative control siRNA cholangiocytes: remained sensitive to DGEA blocking
RRV [4]; [20]
  effect on RRV binding: significantly inhibited
RRV [4]; mouse cholangiocytes, concentration not given, Fig. 1B
  RRV binding, percent of control (positive control): 61.40%
TUCH [5]
  effect on TUCH replication / viral yield: significantly inhibited
TUCH [6]
  effect on TUCH binding: significantly inhibited

## FSGIKSTIDAAKSMATNVMKKFKK [reference compound]
rotavirus
  viral replication in MA104 cells treated with peptide: reduced viral replication
RRV [7]
  inhibition of RRV replication: 42.43%
RRV [4]; [20]
  effect on RRV binding: no effect

## GHRP
RRV [8]
  ability to inhibit RRV binding: no ability to inhibit RRV binding

## ISRLY
RRV [4]; [20]
  effect on RRV binding: maintained the ability to inhibit

## KTKIDRSTQISPNTLPD [reference compound]
rotavirus
  viral replication in MA104 cells treated with peptide: reduced viral replication
RRV [7]
  inhibition of RRV replication: 54.50%
RRV [4]; [20]
  effect on RRV binding: no effect

## MRTRVSGLY
Ro1845 [1]
  effect on Ro1845 replication / viral yield: no effect
Ro1845 [2]
  effect on Ro1845 binding: no effect
RRV [4]; [20]
  effect on RRV binding: no effect
TUCH [5]
  effect on TUCH replication / viral yield: no effect
TUCH [6]
  effect on TUCH binding: no effect

## MRTRVSRLY
RRV [7]
  effect on RRV replication: significantly inhibiting
RRV [4]; [21]
  effect on RRV binding: significantly inhibiting

## PTAAGV
RRV [4]; mouse cholangiocytes, Fig. 1B
  effect on RRV-cholangiocyte binding: did not interfere

## SSASAW
RRV [9]
  histology of extrahepatic bile ducts (hematoxylin and eosin): complete obstruction of their bile ducts
RRV [4]; mouse cholangiocytes, Fig. 1B
  effect on RRV-cholangiocyte binding: did not interfere

## TRTRVSRLY
RRV [10]; H69 cells, 1 mM peptide, Fig. 6B
  RRV replication within human cholangiocytes, of control: 57.9%
RRV [10]; strain comparison, Fig. 6D
  effect on RRV viral yield in H69 cells: reduced viral yields
RRV [11]; H69 cells, 1 mM peptide, Fig. 6A
  RRV binding to human cholangiocytes, of control: 65.9%
RRV [11]; strain comparison, Fig. 6C
  effect on RRV binding to H69 cells: able to block
Ro1845 [1]
  effect on Ro1845 replication / viral yield: no reduction in viral yield; also recorded: no effect
Ro1845 [12]
  effect on Ro1845 viral yield in H69 cells: no decrease in yield
RRV [9]
  histology of extrahepatic bile ducts (hematoxylin and eosin): mild inflammation with a patent lumen
GRV [13]
  reduction of GRV viral yield, of control: 35.51%
GRV [14]
  inhibition of GRV binding compared with control: 41.27%
Ro1845 [2]
  effect on Ro1845 binding: no effect
TUCH [15]
  effect on TUCH viral yield in H69 cells: no decrease in yield
RRV [7]
  inhibition of RRV replication: 44.53%
  effect on RRV replication: significantly inhibiting
GRV [16]
  effect on GRV binding to H69 cells: able to block
RRV [4]; [20]
  effect on RRV binding: significantly reduced
RRV [4]; mouse cholangiocytes pretreated with 1 mM peptide, Fig. 2A
  inhibition of RRV binding compared with control: 45.13%
RRV [4]; [21]
  effect on RRV binding: significantly inhibiting
TUCH [5]
  effect on TUCH replication / viral yield: no reduction in viral yield; also recorded: no effect
TUCH [17]
  effect on TUCH binding to H69 cells: no effects
TUCH [6]
  effect on TUCH binding: no effect
Ro1845 [18]
  effect on Ro1845 binding to H69 cells: no effects
GRV [19]
  effect on GRV viral yield in H69 cells: reduced viral yields

## VRTRISGLY
Ro1845 [1]
  effect on Ro1845 replication / viral yield: no effect
Ro1845 [2]
  effect on Ro1845 binding: no effect
RRV [4]; [20]
  effect on RRV binding: no effect
TUCH [5]
  effect on TUCH replication / viral yield: no effect
TUCH [6]
  effect on TUCH binding: no effect

## VSGLY
RRV [4]; [20]
  effect on RRV binding: unable to exhibit such inhibition

## VSRAY
RRV [4]; [20]
  effect on RRV binding: unable to exhibit such inhibition

## VSRLA
RRV [4]; [20]
  effect on RRV binding: maintained the ability to inhibit

## VSRLY
RRV [4]; [20]
  effect on RRV binding: maintained the ability to inhibit

## VVRLY
RRV [4]; [20]
  effect on RRV binding: unable to exhibit such inhibition
